The source of these data is ChEMBL document CHEMBL3621143, “Discovery of BMS-641988, a Novel Androgen Receptor Antagonist for the Treatment of Prostate Cancer” (ACS Med Chem Lett, 2015).

Series [1] concerns Rattus norvegicus. Put plainly: In vivo antagonist activity at androgen receptor in immature Sprague-Dawley rat prostate weight model assessed as testosterone propionate-induced weight of seminal vesicles over full body weight at 1 mg/kg, po qd administered for 4 days. It counts as functional. More on the design: scale not given: the % may be the effect or the level left. The essentials:
(§1)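 Immature rat prostate weight PK/PD model. Oral dosing once daily at 1 or 10 mg/kg for 4 days. Seminal vesicle weight expressed as % of full body weight, n=3, scaled so testosterone-treated control = 100% and sham = 10%.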

The subject of series [2] is Rattus norvegicus. Put plainly: In vivo antagonist activity at androgen receptor in immature Sprague-Dawley rat prostate weight model assessed as testosterone propionate-induced weight of seminal vesicles over full body weight at 10 mg/kg, po qd administered for 4 days. It counts as functional. Further details: scale not given: the % may be the effect or the level left. The essentials:
as §1

Series [3] is described as follows: Plasma concentration in immature Sprague-Dawley rat prostate weight model at 1 mg/kg, po qd administered for 4 days measured 2 hrs post last dose on day 4. It counts as ADME, organism-based. The method in brief: (§2)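 Immature rat prostate weight model, oral dosing once daily at 1 or 10 mg/kg for 4 days. Plasma drug concentration (µM) measured 2 hours post-dose on day 4, n=3.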

Series [4] can be described thus: Plasma concentration in immature Sprague-Dawley rat prostate weight model at 10 mg/kg, po qd administered for 4 days measured 2 hrs post last dose on day 4. In kind it is ADME, organism-based. The method in brief:
as §2

The subject of series [5] is CWR22. The series is described as follows: Antitumor activity against human CWR22 cells in Balb/c athymic (nu/nu) mouse CWR22-BMSLD1 prostate cancer xenograft model assessed as tumor growth inhibition at 150 mg/kg, po qd measured for 10 days during compound dosing. It counts as functional, organism-based. The essentials:
(§3)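 CWR22-BMSLD1 human prostate cancer xenograft. Oral once-daily dosing at 90 mg/kg for 45 days, or at 150 mg/kg for 35 days, with a vehicle group. Median tumor volume (mm3) tracked against days post implant.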

Series [6] relates to CWR22. The series is described as follows: Antitumor activity against human CWR22 cells in Balb/c athymic (nu/nu) mouse CWR22-BMSLD1 prostate cancer xenograft model assessed as tumor growth inhibition at 150 mg/kg, po qd administered for 35 days measured from day 10 to 35 during compound dosing. It counts as functional, organism-based. The essentials:
as §3
(A xenograft is tissue or cells of one species grown in another, often human tumour cells in immunodeficient mice.)

Series [7] deals with T1, Androgen receptor (Homo sapiens, UniProt P10275).
T1 sequence (P10275 whole entry): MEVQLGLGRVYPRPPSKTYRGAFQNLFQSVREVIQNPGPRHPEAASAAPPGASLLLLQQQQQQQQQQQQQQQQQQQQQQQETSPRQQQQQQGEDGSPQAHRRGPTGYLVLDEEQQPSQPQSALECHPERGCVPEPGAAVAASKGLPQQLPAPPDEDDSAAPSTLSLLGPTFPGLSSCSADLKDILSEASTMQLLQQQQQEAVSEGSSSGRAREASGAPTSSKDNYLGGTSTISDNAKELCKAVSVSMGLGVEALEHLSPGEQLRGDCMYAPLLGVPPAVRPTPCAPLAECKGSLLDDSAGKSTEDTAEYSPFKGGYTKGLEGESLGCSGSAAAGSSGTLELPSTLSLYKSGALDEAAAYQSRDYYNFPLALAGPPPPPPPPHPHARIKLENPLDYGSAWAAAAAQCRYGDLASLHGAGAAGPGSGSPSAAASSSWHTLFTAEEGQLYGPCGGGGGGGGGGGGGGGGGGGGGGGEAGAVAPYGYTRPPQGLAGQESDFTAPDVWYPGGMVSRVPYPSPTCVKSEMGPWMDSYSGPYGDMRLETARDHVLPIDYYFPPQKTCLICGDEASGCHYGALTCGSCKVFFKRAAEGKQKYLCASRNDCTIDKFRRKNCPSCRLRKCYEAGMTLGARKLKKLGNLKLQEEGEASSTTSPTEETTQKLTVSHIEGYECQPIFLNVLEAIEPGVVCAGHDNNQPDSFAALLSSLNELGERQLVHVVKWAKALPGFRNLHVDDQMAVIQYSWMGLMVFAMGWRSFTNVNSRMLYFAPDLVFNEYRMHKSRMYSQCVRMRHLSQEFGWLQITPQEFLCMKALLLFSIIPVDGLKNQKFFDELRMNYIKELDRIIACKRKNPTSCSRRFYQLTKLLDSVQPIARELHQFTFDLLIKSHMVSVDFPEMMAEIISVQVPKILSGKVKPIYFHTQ
The series is described as follows: Displacement of [3H]-DHT from androgen receptor in human MDA-MB-453 cells after 90 mins by TopCount analysis. In kind it is cell-based.

For series [8], the target named is T1, Androgen receptor. The series is described as follows: Antagonist activity at androgen receptor in human MDA-MB-453 cells assessed as inhibition of DHT-induced PSA expression by alkaline phosphatase reporter gene assay. It counts as cell-based.
Series [9] can be described thus: Protein binding in mouse serum. It counts as ADME, cell-free. To be noted: read-out: PB.

Activity calls are given as the source filed them. No cut-off for these calls is given here.

Turning to `CC(O)(CS(=O)(=O)c1ccc(F)cc1)C(=O)Nc1ccc(C#N)c(C(F)(F)F)c1` (stereo not drawn) [BICALUTAMIDE], the Activity in the series with Rattus norvegicus [1] is reported as 69%; in the series on Rattus norvegicus [2], 41%. The concentration at 2 h was 2300 nM in series [3] and 9500 nM in series [4]. In addition, the TGI result in the series with CWR22 [5] is “Active”. In addition, in the series on CWR22 [6], the TGI entry is “inactive”.
In general, Ki refers to the dissociation constant of the complex between target and ligand, obtained from inhibition or displacement. Usually IC50 stands for the concentration that gives 50% inhibition. `C[C@]12O[C@@](C)(C[C@H]1NS(C)(=O)=O)[C@H]1C(=O)N(c3ccc(C#N)c(C(F)(F)F)c3)C(=O)[C@H]12`: affinity on Androgen receptor [7] was put at a Ki of 12 nM. Besides, the IC50 on Androgen receptor [8] worked out at 20 nM. Moreover, the Activity was found to be 64% in the series on Rattus norvegicus [1] and 26% in the series with Rattus norvegicus [2]. Besides, the concentration at 2 h in series [3] came out at 290 nM; in series [4] it was 4000 nM.
As to `CC(C)NC(=O)N[C@@H]1C[C@]2(C)O[C@]1(C)[C@@H]1C(=O)N(c3ccc(C#N)c(C(F)(F)F)c3)C(=O)[C@@H]12`, the Ki at Androgen receptor [7] was found to be 31 nM. The IC50 at Androgen receptor [8] amounted to 60 nM. In addition, the Activity in the series on Rattus norvegicus [1] was 115%; in the series with Rattus norvegicus [2], 56%. The concentration at 2 h worked out at 8300 nM in series [3] and 60000 nM in [4]. Also, in [9], the fraction unbound is under 0.01.
On Androgen receptor [7], `CC(C)OC(=O)[C@@H]1C[C@]2(C)O[C@]1(C)[C@@H]1C(=O)N(c3ccc(C#N)c(C(F)(F)F)c3)C(=O)[C@@H]12` came in with a Ki of 23 nM. Further, the IC50 at Androgen receptor [8] was 22 nM.
Taken in the same sequence, the figures for `CC12C[C@H](O)[C@](C)(O1)[C@@H]1C(=O)N(c3ccc(C#N)c(I)c3)C(=O)[C@@H]12` (single isomer, unassigned) were 8 nM and 10 nM.
`C[C@]12O[C@@](C)(C[C@H]1NS(=O)(=O)c1ccccc1F)[C@H]1C(=O)N(c3ccc(C#N)c(C(F)(F)F)c3)C(=O)[C@H]12`: the affinity on Androgen receptor [7], expressed as Ki, was 1 nM. Moreover, the half-inhibitory concentration (IC50) on Androgen receptor [8] came out at 10 nM. The Activity with Rattus norvegicus [1] is listed as 56%; with Rattus norvegicus [2] it was 24%. Further, the concentration at 2 h in series [3] worked out at 160 nM; in series [4], 1900 nM.
In the case of `C[C@]12O[C@@](C)(C[C@H]1C(=O)O)[C@H]1C(=O)N(c3ccc(C#N)c(C(F)(F)F)c3)C(=O)[C@H]12`, the Ki on Androgen receptor [7] amounted to 1600 nM. The IC50 at Androgen receptor [8] was over 5000 nM.
On to `C[C@]12O[C@@](C)(C[C@H]1NS(=O)(=O)c1ccccc1)[C@H]1C(=O)N(c3ccc(C#N)c(C(F)(F)F)c3)C(=O)[C@H]12`, for which the affinity at Androgen receptor [7], expressed as Ki, was 10 nM. The IC50 at Androgen receptor [8] worked out at 1 nM. Also, the Activity in the series on Rattus norvegicus [1] is 63%; with Rattus norvegicus [2] it was 31%. The concentration at 2 h in series [3] was 230 nM; in [4], 2400 nM.
The compound `CN(C(=O)[C@@H]1C[C@]2(C)O[C@]1(C)[C@@H]1C(=O)N(c3ccc(C#N)c(C(F)(F)F)c3)C(=O)[C@@H]12)c1ccccc1` yielded a Ki on Androgen receptor [7] of 50 nM. The IC50 at Androgen receptor [8] is 34 nM. The results for the Activity in the series with Rattus norvegicus [1] and with Rattus norvegicus [2] were 88% and 43%, respectively. Further, the concentration at 2 h in [3] was 1800 nM; in series [4], 12000 nM.
`C[C@]12O[C@@](C)(C[C@H]1NS(=O)(=O)c1cccnc1)[C@H]1C(=O)N(c3ccc(C#N)c(C(F)(F)F)c3)C(=O)[C@H]12` yielded a Ki at Androgen receptor [7] of 2 nM. Besides, the IC50 on Androgen receptor [8] is 7 nM. Besides, the values for the Activity in the series on Rattus norvegicus [1] and with Rattus norvegicus [2] were 44% and 23%, respectively. Besides, the concentration at 2 h in series [3] was 50 nM; in [4] it was 520 nM.
For the compound `CNS(=O)(=O)N[C@@H]1C[C@]2(C)O[C@]1(C)[C@@H]1C(=O)N(c3ccc(C#N)c(C(F)(F)F)c3)C(=O)[C@@H]12`, the inhibition constant Ki at Androgen receptor [7] is 50 nM. The IC50 at Androgen receptor [8] turned out to be 34 nM. For the same compound, the Activity in the series with Rattus norvegicus [1] is 89%; in the series on Rattus norvegicus [2], 36%. Moreover, the results for the concentration at 2 h in series [3] and in series [4] were 10 nM and 230 nM, respectively.
For the compound `CCC(=O)N[C@@H]1C[C@]2(C)O[C@]1(C)[C@@H]1C(=O)N(c3ccc(C#N)c(C(F)(F)F)c3)C(=O)[C@@H]12`, the Ki on Androgen receptor [7] came to 3 nM. Moreover, on Androgen receptor [8], the IC50 came out at 23 nM. For the same compound, the Activity is listed as 87% in the series on Rattus norvegicus [1] and 34% in the series with Rattus norvegicus [2]. In addition, the concentration at 2 h in [3] worked out at 24000 nM; in series [4], 190000 nM. Moreover, the fraction unbound in series [9] is under 0.01.
At Androgen receptor [7], `C[C@]12O[C@@](C)(C[C@H]1N)[C@H]1C(=O)N(c3ccc(C#N)c(C(F)(F)F)c3)C(=O)[C@H]12` came in with a Ki of 31 nM. The IC50 on Androgen receptor [8] amounted to 60 nM. Also, the Activity in the series on Rattus norvegicus [1] and in the series on Rattus norvegicus [2] was 89% each time. The concentration at 2 h in [3] turned out to be 80 nM; in series [4], 480 nM.
